Screening results from PubChem BioAssay.
Many of the other results were omitted from the sample, so hits are more common in it than they were.
KDM4C inh = inhibitors of human demethylase GASC-1 KDM4C. GST-KDM4C 2-372, H3K9me3 peptide, LANCE TR-FRET. inhibition, % at 12.5 µM. actives 0.15% (n = 96,000). AID 720574;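 active = mean replicate inhibition above about 25%, with at least 55% of replicates also reaching it, limit read from the data, passing the limit was not always enough; inconclusive = only one of those two conditions met; inactive = neither condition met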
Target sequence (Q9H3R0 2-372 limits assumed): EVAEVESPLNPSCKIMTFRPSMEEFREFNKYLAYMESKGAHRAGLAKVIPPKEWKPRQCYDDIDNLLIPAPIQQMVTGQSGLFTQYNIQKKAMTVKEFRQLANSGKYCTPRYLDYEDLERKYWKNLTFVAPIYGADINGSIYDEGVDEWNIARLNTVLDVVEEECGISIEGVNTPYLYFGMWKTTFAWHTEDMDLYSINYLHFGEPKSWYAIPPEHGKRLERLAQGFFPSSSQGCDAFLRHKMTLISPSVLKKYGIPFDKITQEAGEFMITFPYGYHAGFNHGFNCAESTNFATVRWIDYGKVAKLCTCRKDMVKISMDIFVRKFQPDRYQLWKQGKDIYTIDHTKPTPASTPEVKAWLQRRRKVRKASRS
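Test system – GST-tagged GASC-1 (JMJD2C) catalytic fragment, aa 2-372 · Medium – HEPES buffer, pH 7.5, plus ascorbate · Reagent – H3K9me3 peptide with Fe(II)/2OG · Compound – one test concentration per compound · Timing – 30 min reaction, 60 min detection, RT · Technique – TR-FRET with Eu antibody and ULight streptavidin, EDTA stop · Read-out basis – inhibition from TR-FRET ratio decrease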
T cruzi growth-1 = T. cruzi proliferation inhibition; actives 5.9% (n = 77,000); T. cruzi beta-gal in NIH3T3, GalScreen luminescence, 90 h; inhibition, % at 8.34 µM;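 active = mean inhibition above about 93%, with at least 55% of replicates each passing it, limit read from the data, passing the limit was not always enough; inconclusive = only one of those two conditions holds; inactive = neither condition holds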
IDH1 mut inh = inhibitors of human IDH1 R132H; O75874; actives 0.18% (n = 70,000); inhibition, % at 10 µM; IDH1 R132H reductase, diaphorase/resazurin fluorescence, 60 min; in the data active = inhibition above about 34%; inconclusive = no clear call, values can overlap the other calls; inactive = below about 11%;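 also: 0% = DMSO and 100% = no enzyme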
T cruzi growth-2 = Trypanosoma cruzi proliferation inhibition; shares compounds with T cruzi growth-1; inhibition, % at 8.35 µM; actives 72% (n = 5,600); T. cruzi beta-gal in NIH3T3, GalScreen luminescence, 90 h;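 active = mean replicate inhibition above about 95% and at least 55% of replicates individually reaching it, limit read from the data; inconclusive = only one of the two criteria is met; inactive = neither criterion is met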
T cruzi growth-3 = blocks T. cruzi growth in NIH3T3 host cells. shares compounds with T cruzi growth-1. T. cruzi beta-gal in NIH3T3, GalScreen luminescence, 90 h. inhibition, % at 2.09 µM. actives 21% (n = 5,600). AID 651740;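 active = mean inhibition above about 95%, with at least 55% of replicates also reaching it, limit read from the data; inconclusive = meets just one of the two conditions; inactive = meets neither condition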;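 also: plate controls were neutral control median for no effect and positive control median for full effect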
3T3 cytotox = kills mouse NIH/3T3 fibroblasts. shares compounds with T cruzi growth-1. NIH/3T3 viability, CellTiter-Glo ATP luminescence, 90 h. actives 14% (n = 5,600). cytotoxicity (signal decrease), % at 8.35 µM. AID 651742;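 active = mean signal decrease across replicates above about 35% based on untreated-well scatter, with enough replicates individually passing, limit read from the data; inconclusive = no rule stated though some were filed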;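 also: 0% = median of neutral control wells and 100% = median of positive control wells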
NIH3T3 tox 2 = NIH/3T3 (mouse) viability loss. actives 56% (n = 5,600). shares compounds with T cruzi growth-1. inhibition, % at 24.9 µM. NIH/3T3 viability, CellTiter-Glo ATP luminescence, 90 h. AID 651744;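 active = mean loss of cell viability signal at or above a set limit, and enough replicates individually reaching it; inconclusive = meets only the mean limit or only the replicate share; inactive = meets neither condition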;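 also: 0% = median of neutral control wells and 100% = median of positive control wells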
Active calls of the source: *; ? = inconclusive; . = no result shown.

SMILES	KDM4C inh	T cruzi growth-1	IDH1 mut inh	T cruzi growth-2	T cruzi growth-3	3T3 cytotox	NIH3T3 tox 2
O=C(C[C@H]1CC[C@H]2[C@@H](COC[C@H](O)CN2Cc2ccc(Oc3ccccc3)cc2)O1)N1CCOCC1	3	3	.	.	.	.	.
CCN(C[C@@H]1[C@@H](c2ccc(-c3ccccc3)cc2)[C@H](CO)N1C(C)=O)C(C)=O	0	?	.	-50	-12	-3	-21
C[C@@H]1CN([C@H](C)CO)C(=O)c2cc(NC(=O)Cc3ccccc3)ccc2O[C@H]1CN(C)Cc1ccc(Oc2ccccc2)cc1	4	15	.	.	.	.	.
COc1ccccc1C#Cc1ccc2c(c1)O[C@@H](CN(C)Cc1ccccc1)[C@@H](C)CN([C@H](C)CO)S2(=O)=O	4	122*	0	107*	113*	-27	-39
C[C@H]1CN([C@@H](C)CO)S(=O)(=O)c2ccc(C#CCN(C)C)cc2O[C@H]1CN(C)Cc1ccccc1F	5	100*	0	96*	45	8	34*
COc1ccccc1S(=O)(=O)N[C@@H]1CC[C@@H](CC(=O)NCc2cccc(F)c2)O[C@H]1CO	0	54	0	.	.	.	.
CCN(C[C@@H]1[C@@H](c2ccccc2)[C@H](CO)N1CC1CC1)C(=O)c1ccccn1	3	56	.	.	.	.	.
CN(C)CC(=O)N1CC[C@H]2[C@@H]1c1cc(-c3ccccc3F)ccc1N(C)[C@H]2CO	2	23	.	.	.	.	.
COc1ccc(CN(C)C[C@H]2OCCCC[C@H](C)Oc3ccc(NC(=O)Nc4ccc5c(c4)OCO5)cc3C(=O)N([C@@H](C)CO)C[C@@H]2C)cc1	2	106*	0	101*	81	25	104*
O=C(Nc1ccccc1Cl)N1C[C@H]2[C@@H](c3ccccc31)[C@H](CO)N2Cc1ccccc1	-2	100*	.	82	8	-7	12
C[C@H](CO)N1C[C@H](C)[C@H](CN(C)S(=O)(=O)c2ccc(F)cc2)Oc2cc(-c3cccc(F)c3)ccc2S1(=O)=O	0	124*	-1	98*	95	20	54*
C[C@@H]1CN([C@@H](C)CO)C(=O)c2cccc(NC(=O)C3CCCCC3)c2O[C@H]1CN(C)Cc1ccc(Oc2ccccc2)cc1	1	104	.	.	.	.	.
C[C@@H]1CN([C@@H](C)CO)C(=O)Cc2cc(NC(=O)CCC(F)(F)F)ccc2O[C@@H]1CN(C)C(=O)Nc1ccc(F)cc1	-1	5	.	.	.	.	.
CO[C@@H]1CN(C)C(=O)c2cc(NC(=O)Cc3ccccc3)ccc2OC[C@@H](C)N(CC2CC2)C[C@H]1C	1	19	1	.	.	.	.
CC(C)CC#Cc1ccc2c(c1)O[C@@H](CN(C)C(=O)Nc1ccccc1F)[C@H](C)CN([C@@H](C)CO)S2(=O)=O	0	108*	0	108*	76	25	101*
O=C(c1cccc(F)c1)N1CC2(C1)[C@@H](c1ccccc1)[C@H](CO)N2C(=O)C1CCC1	1	.	.	.	.	.	.
C[C@H](CO)N1C[C@H](C)[C@@H](CN(C)Cc2ccncc2)Oc2ccc(NC(=O)NC3CCCCC3)cc2CC1=O	1	52	8	.	.	.	.
COc1ccccc1C#Cc1ccc2c(c1)O[C@H](CN(C)Cc1cccnc1)[C@H](C)CN([C@@H](C)CO)S2(=O)=O	-3	.	.	.	.	.	.
CCc1cnc(N2[C@H](CO)[C@@H](c3ccc(C#CC(C)C)cc3)[C@@H]2C#N)s1	-1	99*	.	101*	104*	-2	52*
O=C(CN1CCOCC1)N1CCCCN2[C@@H](CO)[C@H](c3ccc(C#Cc4ccccc4F)cc3)[C@@H]2C1	1	107*	.	112*	80	42*	102*
COc1ccc([N+](=O)[O-])cc1NC(=O)COc1ccc(C(C)(C)C)cc1Br	.	.	0	.	.	.	.
C[C@@H]1CN([C@H](C)CO)C(=O)c2cc(NS(=O)(=O)c3ccc(Cl)cc3)ccc2O[C@@H](C)CCCCO[C@H]1CN(C)C(=O)C1CCCCC1	0	?	.	96*	61	19	100*
C[C@H]1CN([C@@H](C)CO)S(=O)(=O)c2ccc(C3=CCCC3)cc2O[C@@H]1CN(C)S(=O)(=O)c1ccc(F)cc1	1	123*	.	97*	101*	45*	10
C[C@H](CO)N1C[C@H](C)[C@@H](CN(C)C(=O)Cc2ccccc2)Oc2cc(C#CC3CCCC3)ccc2S1(=O)=O	0	.	0	.	.	.	.
CS(=O)(=O)N1CCCCN2[C@@H](CO)[C@H](c3ccc(C4=CCCC4)cc3)[C@@H]2C1	0	?	.	92	35	3	9
SMILES	KDM4C inh	T cruzi growth-1	IDH1 mut inh	T cruzi growth-2	T cruzi growth-3	3T3 cytotox	NIH3T3 tox 2
CN1[C@H](C(=O)NCc2ccccc2F)[C@@H](CO)[C@@H]2Cn3c(ccc(C4=CCCC4)c3=O)[C@@H]21	2	58	.	.	.	.	.
Cc1noc(C)c1S(=O)(=O)Nc1ccc2c(c1)C(=O)N([C@H](C)CO)C[C@H](C)[C@@H](CN(C)Cc1ccc(C(=O)O)cc1)OCCCC[C@@H](C)O2	-1	21	.	.	.	.	.
COCC(=O)NC[C@@H]1[C@H](c2ccc(C3=CCCC3)cc2)[C@@H](CO)N1C(C)=O	1	108*	.	-26	-22	-2	-2
COCC#Cc1ccc2c(c1)O[C@@H](CN(C)Cc1ccncc1)[C@H](C)CN([C@@H](C)CO)S2(=O)=O	2	?	4	94	97*	2	65*
C[C@H](O)C#Cc1ccc([C@H]2[C@H](CO)N3CCCCN(C(=O)c4ccncc4)C[C@@H]23)cc1	0	-23	.	.	.	.	.
CCCC(=O)N1CC2(C1)CN(C(=O)C1CCC1)[C@H](CO)c1[nH]c3cc(OC)ccc3c12	-1	.	.	.	.	.	.
C[C@@H]1CN([C@H](C)CO)S(=O)(=O)c2ccc(C#CCN(C)C)cc2O[C@H]1CN(C)C(=O)c1ccccc1F	1	93	0	.	.	.	.
Cc1ccccc1-c1ccc2c(c1)O[C@H](CN(C)Cc1ccncc1)[C@H](C)CN([C@@H](C)CO)S2(=O)=O	2	97*	4	107*	75	52*	?
C[C@@H]1CN([C@H](C)CO)C(=O)Cc2cc(NC(=O)Cn3cnnn3)ccc2O[C@@H]1CN(C)C(=O)Nc1cccc2ccccc12	-1	10	2	.	.	.	.
O=C(CN1CCOCC1)N1CCCCN2[C@H](CO)[C@@H](c3ccc(C#Cc4ccccc4F)cc3)[C@@H]2C1	2	-3	.	.	.	.	.
C[C@H](CO)N1C[C@H](C)[C@@H](CN(C)C)Oc2cc(-c3ccncc3)ccc2S1(=O)=O	-1	106*	1	89	24	13	?
C[C@@H]1CN([C@H](C)CO)C(=O)c2cc(NC(=O)Cc3ccccc3)ccc2O[C@@H]1CN(C)C(=O)Nc1ccc2c(c1)OCO2	0	-72	0	.	.	.	.
C[C@H]1CN([C@@H](C)CO)C(=O)c2cc(NC(=O)CCN3CCOCC3)ccc2O[C@H]1CN(C)Cc1ccc(C(=O)Nc2ccccc2N)cc1	-1	102	0	.	.	.	.
COc1cccc(S(=O)(=O)N(C)C[C@@H]2Oc3ncc(C#CCC(C)C)cc3C(=O)N([C@@H](C)CO)C[C@H]2C)c1	0	111*	.	107*	85	-1	77*
